In ChEMBL document CHEMBL3853277, “Efficient Synthesis of Glaziovianin A Isoflavone Series from Dill and Parsley Extracts and Their in Vitro/in Vivo Antimitotic Activity” (J Nat Prod, 2016):

What was measured:
[1] = Growth inhibition of human HCT116 cells measured after 48 hrs by MTS assay; format: functional, cell-based; conditions: HCT-116, 48 h
Summary of the method: (§1)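 Cancer lines grown in their own media with 10% FBS at 37 °C, 5% CO2; 1 × 10^4 cells/well treated 48 h at 0.01−100 μM (DMSO stocks, 0.1% DMSO control), quadruplicate wells. MTS reagent 1−4 h, absorbance 490 nm. IC50 by sigmoidal fitting; mean ± SD of three independent experiments.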

[2] = system: Paracentrotus lividus; experiment: Antimitotic activity in sea urchin Paracentrotus lividus L embryo assessed as induction of cleavage alteration; format: functional
Summary of the method: (§2)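 Gametes collected by intracoelomic 0.5 M KCl injection; fertilized eggs (8−15 min postfertilization) exposed in seawater to 2-fold decreasing concentrations, up to 2000 embryos/mL, room temperature. Stocks 10 mM in DMSO diluted 10-fold in 96% EtOH. Cleavage alteration/arrest scored at 2.5−5.5 h; effective threshold concentration reported, duplicate measurements.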

[3] = system: Paracentrotus lividus; experiment: Antimitotic activity against sea urchin Paracentrotus lividus L embryo assessed as induction of cleavage arrest; format: functional; summary of the method: as §2
[4] = system: Paracentrotus lividus; experiment: Antimitotic activity against sea urchin Paracentrotus lividus L embryo assessed as induction of embryo spinning; format: functional
Summary of the method: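 Hatched free-swimming blastulae (8−9 h postfertilization) exposed to 2-fold decreasing concentrations in seawater, room temperature; DMSO stock diluted 10-fold in 96% EtOH. Observed to four-arm pluteus (34−36 h); spinning on well bottom without forward movement scored as microtubule destabilization; effective threshold concentration, duplicate measurements.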

[5] = Growth inhibition of human A549 cells by MTS assay; format: functional, cell-based; summary of the method: as §1
[6] = Growth inhibition of human A375 cells measured after 48 hrs by MTS assay; format: functional, cell-based; conditions: A-375, 48 h; summary of the method: as §1
[7] = Growth inhibition of human DU145 cells measured after 48 hrs by MTS assay; format: functional, cell-based; conditions: DU-145, 48 h; summary of the method: as §1
[8] = Growth inhibition of human PC3 cells measured after 48 hrs by MTS assay; format: functional, cell-based; conditions: PC-3, 48 h; summary of the method: as §1
[9] = Growth inhibition of human MDA-MB-231 cells measured after 48 hrs by MTS assay; format: functional, cell-based; conditions: MDA-MB-231, 48 h; summary of the method: as §1
[10] = Growth inhibition of human SKOV3 cells measured after 48 hrs by MTS assay; format: functional, cell-based; conditions: SK-OV-3, 48 h; summary of the method: as §1
[11] = Growth inhibition of human PBMC cells measured after 48 hrs by MTS assay; format: cell-based
Summary of the method: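 PBMCs from healthy volunteers by Ficoll-Paque density separation, washed in RPMI 1640, cultured in RPMI 1640 with 10% heat-inactivated FBS at 37 °C, 5% CO2. Seeded 1 × 10^4 cells/well, treated 48 h at 0.01−100 μM, 0.1% DMSO control, quadruplicate wells; MTS read at 490 nm; IC50 by sigmoidal fitting, three experiments.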

[12] = system: Paracentrotus lividus; experiment: Antimitotic activity against sea urchin Paracentrotus lividus L embryo assessed as induction of tuberculate egg formation; format: functional
Summary of the method: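 Fertilized eggs were exposed 8−15 min post-fertilization to 2-fold decreasing concentrations, as a monolayer of up to 2000 embryos/mL in filtered seawater at room temperature. The 10 mM DMSO stock was diluted 10-fold in 96% EtOH. Cleavage alteration or arrest was scored by light microscopy at 2.5−5.5 h post-fertilization, and the effective threshold concentration was recorded from duplicate measurements.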

COc1cc2occ(-c3cc(OC)c(OC)c(OC)c3OC)c(=O)c2cc1OC
IC50 [1]: > 10 µM
EC [2]: >4 µM
EC [3]: >4 µM
EC [4]: >4 µM
IC50 [5]: > 10 µM
IC50 [6]: > 10 µM
IC50 [7]: > 10 µM
IC50 [8]: > 10 µM
IC50 [9]: > 10 µM
IC50 [10]: > 10 µM
IC50 [11]: > 10 µM

COc1ccc(-c2coc3cc(OC)c(OC)cc3c2=O)cc1
IC50 [1]: > 10 µM
EC [2]: 0.2 µM
EC [4]: >5 µM
IC50 [5]: > 10 µM
IC50 [6]: > 10 µM
IC50 [7]: > 10 µM
IC50 [8]: > 10 µM
IC50 [9]: > 10 µM
IC50 [10]: > 10 µM
IC50 [11]: > 10 µM
EC [12]: 1 µM

COc1ccc(-c2coc3cc(OC)c(OC)cc3c2=O)cc1OC
IC50 [1]: > 10 µM
EC [2]: 4 µM
EC [3]: >4 µM
EC [4]: >4 µM
IC50 [5]: > 10 µM
IC50 [6]: > 10 µM
IC50 [7]: > 10 µM
IC50 [8]: > 10 µM
IC50 [9]: > 10 µM
IC50 [10]: > 10 µM
IC50 [11]: > 10 µM

COc1ccc(-c2coc3c(OC)c(OC)c(OC)cc3c2=O)cc1OC
EC [2]: 4 µM
EC [3]: >4 µM
EC [4]: >4 µM

COc1cc2occ(-c3cc(OC)c4c(c3)OCO4)c(=O)c2cc1OC
IC50 [1]: > 10 µM
EC [2]: 0.1 µM
EC [4]: >5 µM
IC50 [5]: > 10 µM
IC50 [6]: 6.1 µM
IC50 [7]: > 10 µM
IC50 [8]: > 10 µM
IC50 [9]: > 10 µM
IC50 [10]: > 10 µM
IC50 [11]: > 10 µM
EC [12]: 1 µM

COc1ccc(-c2coc3c(OC)c4c(c(OC)c3c2=O)OCO4)cc1OC
IC50 [1]: > 10 µM
EC [2]: >4 µM
EC [3]: >4 µM
EC [4]: >4 µM
IC50 [5]: > 10 µM
IC50 [6]: > 10 µM
IC50 [7]: > 10 µM
IC50 [8]: > 10 µM
IC50 [9]: > 10 µM
IC50 [10]: > 10 µM
IC50 [11]: > 10 µM

COc1cc2occ(-c3cc(OC)c(OC)c(OC)c3)c(=O)c2cc1OC
IC50 [1]: 2.8 µM
EC [2]: 0.2 µM
EC [4]: >5 µM
IC50 [5]: > 10 µM
IC50 [6]: 3.2 µM
IC50 [7]: 4.9 µM
IC50 [8]: 5.1 µM
IC50 [9]: > 10 µM
IC50 [10]: 4.3 µM
IC50 [11]: > 10 µM
EC [12]: 1 µM

COc1cc2occ(-c3cc4c(c(OC)c3OC)OCO4)c(=O)c2cc1OC
IC50 [1]: 3.4 µM
EC [2]: 0.5 µM
EC [4]: >5 µM
IC50 [5]: > 10 µM
IC50 [6]: 1.7 µM
IC50 [7]: 6.4 µM
IC50 [8]: 7.3 µM
IC50 [9]: 7.1 µM
IC50 [10]: > 10 µM
IC50 [11]: > 10 µM
EC [12]: 5 µM

COc1cccc(-c2coc3cc(OC)c(OC)cc3c2=O)c1
IC50 [1]: > 10 µM
EC [2]: 2 µM
EC [3]: >4 µM
EC [4]: >5 µM
IC50 [5]: > 10 µM
IC50 [6]: > 10 µM
IC50 [7]: > 10 µM
IC50 [8]: > 10 µM
IC50 [9]: > 10 µM
IC50 [10]: > 10 µM
IC50 [11]: > 10 µM

COc1ccc(-c2coc3cc(OC)c(O)cc3c2=O)cc1
EC [2]: 1 µM
EC [4]: >5 µM
EC [12]: 4 µM

COc1ccc(-c2coc3cc(OC)c(OC)c(OC)c3c2=O)cc1
EC [2]: >4 µM
EC [3]: >4 µM
EC [4]: >4 µM

COc1ccc(/C=C\c2cc(OC)c(OC)c(OC)c2)cc1OP(=O)([O-])[O-].[Na+].[Na+] [FOSBRETABULIN DISODIUM]
IC50 [1]: 0.0016 µM
EC [2]: 0.005 µM
EC [3]: 0.01 µM
EC [4]: 0.05 µM
IC50 [5]: 0.0234 µM
IC50 [6]: 0.0016 µM
IC50 [7]: 0.0014 µM
IC50 [8]: 0.0062 µM
IC50 [9]: 0.0028 µM
IC50 [10]: 0.0077 µM
IC50 [11]: 0.17 µM

COc1cc2occ(-c3cc(OC)c4c(c3OC)OCO4)c(=O)c2cc1OC [GLAZIOVIANIN A]
IC50 [1]: 0.69 µM
EC [2]: 0.05 µM
EC [3]: 0.5 µM
EC [4]: 4 µM
IC50 [5]: 1.1 µM
IC50 [6]: 0.27 µM
IC50 [7]: 0.87 µM
IC50 [8]: 0.83 µM
IC50 [9]: 2.2 µM
IC50 [10]: 0.43 µM
IC50 [11]: > 10 µM
